Published values gathered from unrelated publications.
Each line is one published result; the experiments were not run side by side.
Cell line: MDA-MB-435
Observed: cell growth or viability

COc1ccc(C(=O)/C=C/c2ccc3ccccc3c2)cc1S(N)(=O)=O
inhibition (SRB; 10 µM): 98%

CCOC(=O)c1[nH]c(Br)c(-c2ccc(OC)cc2)c1Br
IC50 (SRB): 843 nM

COc1ccc(C(=O)/C=C/c2cccc(Br)c2)cc1S(N)(=O)=O
inhibition (SRB; 10 µM): 106%

CCOC(=O)c1[nH]c(Br)c(-c2ccc(OC(F)(F)F)cc2)c1Br
IC50 (SRB): 1700 nM

COc1cc(-c2ccc(-c3ccc(C(=N)N)nc3)s2)cc(OC)c1OC
GI50 (SRB): 1620 nM

COc1ccc(C(=O)/C=C/c2cccnc2)cc1S(N)(=O)=O
inhibition (SRB; 10 µM): 26%

COc1cc(Nc2nccc(-c3cnn4nc(OC)ccc34)n2)cc(C(F)(F)F)c1
IC50 (ATP luminescence): 130 nM

COc1ccc(C(=O)/C=C/c2cccc3ccccc23)cc1S(N)(=O)=O
inhibition (SRB; 10 µM): 95%

CCOC(=O)c1[nH]c(Br)c(-c2ccc3c(c2)OCO3)c1Br
IC50 (SRB): 1800 nM

COc1ccc(-c2ccc(-c3ccc(C(=N)N)nc3)s2)cc1Cl
GI50 (SRB): 1730 nM

O=C1NC(=NCc2cccs2)S/C1=C\c1ccc2ncccc2c1
IC50: 6600 nM

COc1ccc(N(C)c2ncnc3c2CCC3)cc1
IC50 (SRB): 50.4 nM

CCOC(=O)c1[nH]c(Br)c(-c2ccc(OC)c(F)c2)c1Br
IC50 (SRB): 539 nM
